The source of these data is ChEMBL document CHEMBL3826882, “Discovery of 1-((2R,4aR,6R,7R,7aR)-2-Isopropoxy-2-oxidodihydro-4H,6H-spiro[furo[3,2-d][1,3,2]dioxaphosphinine-7,2'-oxetan]-6-yl)pyrimidine-2,4(1H,3H)-dione (JNJ-54257099), a 3'-5'-Cyclic Phosphate Ester Prodrug of 2'-Deoxy-2'-Spirooxetane Uridine Triphosphate Useful for HCV Inhibition” (J Med Chem, 2016).

The subject of data set [1] is Hepatocyte. The data set is described as follows: Prodrug conversion in mouse primary hepatocytes assessed as 2'-deoxy-2'-spirooxetane uridine triphosphate level per million cells at 62.5 uM after 4 hrs using radiolabelled compound by LC-MS/MS analysis. The data set is classed as ADME, cell-based. Summed up: (§1)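 Study A: fresh primary hepatocyte cultures from mouse, rat, dog and human incubated with tritiated prodrug at 2 or 62.5 µM for 4 or 24 h. Triphosphate in cell lysates reported as pmol/million hepatocytes. Duplicate or single measurements.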

Data set [2] is described as follows: Prodrug conversion in dog primary hepatocytes assessed as 2'-deoxy-2'-spirooxetane uridine triphosphate level per million cells at 2 uM after 24 hrs using radiolabelled compound by LC-MS/MS analysis. The data set is classed as ADME, cell-based, Canis lupus familiaris, Hepatocyte. Summed up:
as §1

For data set [3], the system named is Hepatocyte. The data set is described as follows: Stability in rat primary hepatocyte supernatant assessed as parent compound level at 2 uM after 4 to 24 hrs using radiolabeled compound by HPLC analysis. The conditions noted are these: hepatocytes. Type of data set: ADME, cell-based.
The test system of data set [4] is Hepatocyte. The data set can be described thus: Drug metabolism in human primary hepatocyte supernatant assessed as 1-[(4aR,6R,7R,7aR)-2-hydroxy-2-oxidodihydro-4H-spiro[furo[3,2-d][1,3,2]dioxaphosphinine-7,2'-oxetan]-6-yl]pyrimidine-2,4(1H,3H)-dione formation at 2 to 62.5 uM after 4 to 24 hrs using radiolabelled compound by HPLC analysis. The data set is classed as ADME, cell-based. Conditions: hepatocytes. Summed up: (§2)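 Fresh primary hepatocyte cultures incubated with tritiated prodrug (5'-[3H]) at 2 and 62.5 µM for 4 and 24 h. Supernatants taken after protein precipitation and profiled by HPLC with radioactivity detection. Cell lysates profiled for metabolites by radio-LC. Cyclic monophosphate also measured by LC/MS/MS.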

For data set [5], the system named is Hepatocyte. The data set can be described thus: Drug metabolism in rat primary hepatocyte supernatant assessed as 1-[(4aR,6R,7R,7aR)-2-hydroxy-2-oxidodihydro-4H-spiro[furo[3,2-d][1,3,2]dioxaphosphinine-7,2'-oxetan]-6-yl]pyrimidine-2,4(1H,3H)-dione formation at 2 to 62.5 uM after 4 to 24 hrs using radiolabelled compound by HPLC analysis. Type of data set: ADME, cell-based. Conditions: hepatocytes. A digest of the protocol: as §2

The nature of data set [6]: Drug metabolism in dog primary hepatocyte supernatant assessed as 1-[(4aR,6R,7R,7aR)-2-hydroxy-2-oxidodihydro-4H-spiro[furo[3,2-d][1,3,2]dioxaphosphinine-7,2'-oxetan]-6-yl]pyrimidine-2,4(1H,3H)-dione formation at 2 to 62.5 uM after 4 to 24 hrs using radiolabelled compound by HPLC analysis. The data set is classed as ADME, cell-based, Canis lupus familiaris. The conditions noted are these: hepatocytes. Summed up: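 Study A: primary cultured hepatocytes (mouse, rat, dog, human) incubated with 2 or 62.5 µM 5'-[3H]-labelled prodrug for 4 and 24 h. Cell lysates were analysed for triphosphate. Supernatants were protein-precipitated and profiled by HPLC with radioactivity detection. Cyclic monophosphate was also assessed by LC/MS/MS.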

Data set [7] relates to Hepatitis C virus. The data set can be described thus: Antiviral activity against HCV genotype 1a infected in homozygous cDNA-uPA chimeric SCID mouse bearing humanized hepatocytes assessed as change in HCV RNA level in serum at 200 mg/kg, po qd administered through gavage for 7 days by RT-PCR method. The data set is classed as functional, Hepacivirus hominis, subtype 1a, Hepatocyte. A digest of the protocol:
(§3)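 Male chimeric SCID cDNA-uPA+/+ mice with human hepatocyte liver (≥70% replacement by blood human albumin) and serum HCV RNA >1.0×10^6 copies/mL the week before dosing. Oral gavage for 7 days in 20% HP-β-CD, 50-200 mg/kg QD or BID. Serum sampled pre-dose on days 1, 2, 3, 5 and 7. Real-time PCR; mean change in log10 copies/mL, day 7 vs day 1 pre-dose.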

Data set [8] deals with Hepatitis C virus. The data set is described as follows: Antiviral activity against HCV genotype 3a infected in homozygous cDNA-uPA chimeric SCID mouse bearing humanized hepatocytes assessed as change in HCV RNA level in serum at 200 mg/kg, po bid administered through gavage for 7 days by RT-PCR method. Type of data set: functional, Hepacivirus hominis, Hepatocyte. Summed up:
as §3

The nature of data set [9]: Cytotoxicity against human HuH7-CMV-Luc cells assessed as reduction in cell proliferation after 3 days by 5-bromo-2'-deoxyuridine incorporation assay. The data set is classed as cell-based, Huh-7. Summed up: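 Huh7 cells at 1,500 cells/well, five serial compound dilutions in triplicate, 3 days of incubation. Proliferation was quantified as BrdU incorporation into DNA by ELISA.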

In data set [10] the test system is Hepatocyte. The data set can be described thus: Prodrug conversion in rat cryopreserved hepatocytes assessed as 2'-deoxy-2'-spirooxetane uridine triphosphate level per million cells at 10 uM after 24 hrs by LC-MS/MS analysis. The data set is classed as ADME, cell-based. Summed up: (§4)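 Plated cryopreserved hepatocytes (study B) incubated with 10 µM unlabeled prodrug for 2, 8 or 24 h. Triphosphate measured in cell lysates and expressed as pmol/million hepatocytes. Quantification limit 2 ng/10^6 cells.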

A short description of data set [11]: Prodrug conversion in dog cryopreserved hepatocytes assessed as 2'-deoxy-2'-spirooxetane uridine triphosphate level per million cells at 10 uM after 2 hrs by LC-MS/MS analysis. The data set is classed as ADME, cell-based, Canis lupus familiaris, Hepatocyte. A digest of the protocol: as §4
Data set [12] can be described thus: Prodrug conversion in dog cryopreserved hepatocytes assessed as 2'-deoxy-2'-spirooxetane uridine triphosphate level per million cells at 10 uM after 8 hrs by LC-MS/MS analysis. The data set is classed as ADME, cell-based, Canis lupus familiaris, Hepatocyte. A digest of the protocol:
as §4

The test system of data set [13] is Hepatocyte. The data set can be described thus: Prodrug conversion in rat primary hepatocytes assessed as 2'-deoxy-2'-spirooxetane uridine triphosphate formation measured at 2 hrs by LC-MS/MS analysis. Type of data set: ADME, cell-based. A digest of the protocol:
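Hepatocyte primary cultures followed over time for triphosphate formation in cell lysates: rat and mouse up to 24 h, human up to 96 h.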

In data set [14] the test system is Hepatocyte. The data set is described as follows: Prodrug conversion in human hepatocytes assessed as 2'-deoxy-2'-spirooxetane uridine triphosphate formation in presence of CYP3A4 inhibitor ketoconazole by LC-MS/MS analysis. Type of data set: ADME, cell-based.
For data set [15], the system named is Hepatocyte. The data set is described as follows: Prodrug conversion in human hepatocytes assessed as 2'-deoxy-2'-spirooxetane uridine triphosphate formation in presence of PDE5 inhibitor sildenafil by LC-MS/MS analysis. The data set is classed as ADME, cell-based.
Data set [16] is described as follows: AUC (0 to infinity) in mouse plasma at 50 mg/kg, po. The data set is classed as ADME, organism-based. Set-up: dose 50 mg/kg, route oral, time infinity. A digest of the protocol:
(§5)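 Oral dose 50 mg/kg, formulated in 20% HP-β-cyclodextrin. Prodrug and triphosphate were measured in plasma and liver (ng/mL or ng/g). Parameters derived were Cmax, tmax, AUC0-last, AUC0-inf and t1/2. Some prodrug data come from two independent studies.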

Data set [17] can be described thus: Ratio of AUC (0 to last) in mouse liver to AUC (0 to last) in mouse plasma. The data set is classed as ADME. A digest of the protocol: (§6)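 Single oral dose of 50 mg/kg in 20% HP-β-cyclodextrin. Prodrug and triphosphate measured in plasma and liver over time (tlast 6–30 h). Half-life, Cmax, tmax and AUC0-last derived; liver/plasma ratio taken from AUC0-last. Prodrug data pooled from two independent studies.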

Data set [18] concerns Liver. The data set can be described thus: AUC (0 to infinity) in mouse liver assessed as 2'-deoxy-2'-spirooxetane uridine triphosphate at 50 mg/kg, po. Type of data set: ADME, organism-based. Set-up: dose 50 mg/kg, time infinity, route oral. The conditions noted are these: in vivo. A digest of the protocol:
as §5

Data set [19] in a line: AUC (0 to infinity) in rat plasma at 50 mg/kg, po. The data set is classed as ADME, organism-based. Set-up: dose 50 mg/kg, time infinity, route oral. Summed up: as §5
The subject of another data set is Plasma. The data set is described as follows: Tlast in dog plasma at 50 mg/kg, po. Type of data set: ADME, organism-based, Canis lupus familiaris. The conditions noted are these: in vivo. A digest of the protocol:
(§7)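 Single oral dose of 50 mg/kg formulated in 20% HP-β-cyclodextrin. Prodrug and its triphosphate were measured in plasma and liver (ng/mL or ng/g) over time, and Cmax, tmax, AUC, tlast and t1/2 were derived. For some analytes, data from two independent studies are reported.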

Data set [20] in a line: Half life in dog plasma at 50 mg/kg, po. The data set is classed as ADME, organism-based, Canis lupus familiaris. Summed up:
as §6

Data set [21] can be described thus: Tmax in dog liver at 50 mg/kg, po. The data set is classed as ADME, organism-based, Canis lupus familiaris. Summed up:
as §7

In data set [22] the test system is Liver. The data set can be described thus: Tmax in dog liver assessed as 2'-deoxy-2'-spirooxetane uridine triphosphate at 50 mg/kg, po. Conditions: in vivo. Type of data set: ADME, organism-based, Canis lupus familiaris. Summed up:
as §7

In data set [23] the test system is Liver. The data set can be described thus: AUC (0 to last) in dog liver assessed as 2'-deoxy-2'-spirooxetane uridine triphosphate at 50 mg/kg, po. The conditions noted are these: in vivo. Type of data set: ADME, organism-based, Canis lupus familiaris. A digest of the protocol:
as §5

For `[3H]C1O[P@](=O)(OC(C)C)O[C@@H]2[C@@H]1O[C@@H](n1ccc(=O)[nH]c1=O)[C@@]21CCO1` (some centres undefined), the Drug metabolism in the data set on Hepatocyte [1] is listed as 0.12 pmol; in [2] it was 0.007 pmol; in the data set with Hepatocyte [4], “metabolite_detected”; with Hepatocyte [5], “metabolite_detected”; in data set [6] it was “metabolite_detected”. In addition, the Stability result in the data set on Hepatocyte [3] is given as “Stable”.
Broadly, the CC50 is the concentration that lowers cell viability or growth by half. The term AUC(0-inf) denotes total exposure, with the tail of the curve extrapolated. The low end stands for less exposure, the high end for more exposure. The term Kp denotes tissue or fluid exposure divided by exposure in the circulation. The half-life is how long it takes for the measured level to halve. A high value points to slow decline. What is called Tmax is the time from dosing to the highest level. With `CC(C)O[P@@]1(=O)OC[C@H]2O[C@@H](n3ccc(=O)[nH]c3=O)[C@@]3(CCO3)[C@@H]2O1`, the results for the Activity with Hepatitis C virus [7] and in the data set on Hepatitis C virus [8] were -0.64 and -1.58, respectively. Moreover, the CC50 at 72 h in [9] is more than 100 µM. The Drug metabolism was 0.231 pmol in the data set on Hepatocyte [10]; less than 2 ng in [11]; 0.004 pmol in data set [12]; “metabolite_detected” in the data set with Hepatocyte [13]; “metabolite_notdetected” in the data set with Hepatocyte [14]; “metabolite_notdetected” in the data set on Hepatocyte [15]. Further, the values for the AUC(0-inf) in [16] and in data set [19] were 2620 ng·h/mL and 7440 ng·h/mL, respectively. For the same compound, the Kp in data set [17] is 0.57. In addition, the AUC in the data set with Liver [18] was determined as 129396 ng·h/g. The compound further had a Tlast in the data set on Plasma of 24 h. Besides, the half-life in data set [20] was 7.3 h. The Tmax in data set [21] came to 1 h; in the data set with Liver [22], 4 h. Besides, the AUClast with Liver [23] was 223803 ng·h/g.
